Screening data: PubChem, several laboratories
MT1-MMP act inh – blockers of MT1-MMP proenzyme processing, primary screen, HT1080 RFP-PRO-GFP cells, GFP/RFP fluorescence; 360,000 tested, 0.061% active; GFP/RFP ratio change, % at 20 µM; GFP/RFP ratio fluorescence, overnight; percent of plate control window, DMSO zero;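 active = GFP/RFP ratio change of at least 30% with cell ATP level not reduced by more than half and red fluorescence within 50% of control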
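Test system: HT1080 cells expressing an RFP-PRO-GFP fluorescent reporter construct / Compound dosing: single-point 20 µM compound, 1% DMSO / Schedule: cells overnight before dosing, compound overnight, 37 °C, 5% CO2 / Evaluation: GFP/RFP fluorescence ratio / Control set: DMSO and RFP-L50D-GFP cell wells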
DAGLB inhibitor – DAGLB lipase inhibitors, primary screen, biochemical, fluorescence, HTS; AID 504411, 2011; HEK293T DAGLB membrane lysate, EnzChek fluorogenic substrate; inhibition, % at 5.17 µM; 340,000 tested, 0.059% active; in the data active = inhibition above about 34%;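 note: 0% = enzyme with vehicle and 100% = wells lacking enzyme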
DDE Tn7 FP inh – inhibitors of Tn7 peptide binding to fibrin DD(E), primary screen, biochemical, fluorescence polarization, human fibrin, Tn7 probe; inhibition, % at 8.3 µM; 370,000 tested, 0.13% active; Fibrinogen beta chain (Homo sapiens), P02675; FP displacement of FITC-Tn7 peptide from fibrin DD(E); 0% = median of compound wells per plate;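 active = inhibition above the mean of compounds falling within the control limits plus 3 SD of them, cut at about 14% in these data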;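 note: 0% = plate median of compound wells and 100% = 10 µM Aha-Tn7 peptide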
Target sequence (P02675 whole entry, looked up): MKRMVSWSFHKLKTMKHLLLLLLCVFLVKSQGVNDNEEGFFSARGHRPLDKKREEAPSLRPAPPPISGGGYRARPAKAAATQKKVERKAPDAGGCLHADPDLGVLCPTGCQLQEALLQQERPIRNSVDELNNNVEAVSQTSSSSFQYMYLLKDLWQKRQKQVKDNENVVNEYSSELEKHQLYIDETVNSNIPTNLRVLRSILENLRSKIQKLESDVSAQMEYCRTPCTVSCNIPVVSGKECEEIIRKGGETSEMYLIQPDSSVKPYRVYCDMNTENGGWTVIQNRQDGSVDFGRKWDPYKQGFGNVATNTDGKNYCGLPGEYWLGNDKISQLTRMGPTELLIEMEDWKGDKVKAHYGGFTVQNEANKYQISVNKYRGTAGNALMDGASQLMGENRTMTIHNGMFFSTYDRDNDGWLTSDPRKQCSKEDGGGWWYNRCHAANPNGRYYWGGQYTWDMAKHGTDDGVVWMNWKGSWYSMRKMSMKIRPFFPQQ
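Measure: % inhibition scaled between sample-field median and high-control FP; Test system: human fibrin DD(E); Quantity: 2 µM final DD(E) protein; Doses: one dose, 8.3 µM nominal; Schedule: compound with protein 10 min, then 3 h after probe, room temperature; Detection: fluorescence polarization; Medium: Tris buffer with calcium and detergent, pH 7.8.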
H9c2 TAG inh – inhibitors of triacylglycerol accumulation, primary screen, cell-based, uHTS, fluorescence, H9c2; 230,000 tested, 0.66% active; H9c2 cells, Nile Red lipid (TAG) fluorescence; cells loaded with 200 µM oleic acid; inhibition, % at 12.5 µM; AID 651582, 2012;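 active = pattern-corrected inhibition of lipid staining of at least 50% with the nuclear-stain viability signal not falling by more than 50%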;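 note: 0% = DMSO wells and 100% = triacsin C control wells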
H9c2 protect – cardioprotection against H2O2-induced cell death, primary screen, uHTS, H9c2 cells, ATPLite luminescence; protection from H2O2 cell death, % at 20 µM; H9c2 cardiomyocytes, H2O2 injury protection, 2 h; AID 588492, 2011; 360,000 tested, 0.63% active;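 active = compounds giving at least 50% protection of heart cells from peroxide-induced death in the single-dose screen, raw or plate-pattern-corrected value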;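 note: 0% = DMSO wells with peroxide and 100% = DMSO wells without peroxide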
DDE Tn6 FP inh – inhibitors of Tn6 peptide binding to fibrin DD(E), primary screen, biochemical, fluorescence polarization, human fibrin, Tn6 probe | Fibrinogen beta chain (Homo sapiens), P02675 | Fibrin DD(E) TRITC-Tn6 fluorescence polarization displacement | inhibition, % at 8.3 µM | 370,000 tested, 0.21% active | AID 720509, 2013;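 active = inhibition above a per-campaign cutoff: mean of compounds within control limits plus 3 SD, cut at about 15% in these data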;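 note: 0% = median of all compound wells on the plate and 100% = blocking peptide control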
Active calls of the source: *; . = not tested or not shown. Compounds with a hit are over-represented: about 1.4% of the library has one in this group of screens.

SMILES | MT1-MMP act inh | DAGLB inhibitor | DDE Tn7 FP inh | H9c2 TAG inh | H9c2 protect | DDE Tn6 FP inh
OCCN(CCO)c1nc(N2CCCCC2)c2nc(N(CCO)CCO)nc(N3CCCCC3)c2n1 | -59 | -14 | 26* | 1 | 31 | 1
COc1cc(/C=N/NC(=O)c2cc(-c3ccc4c(c3)OCO4)n[nH]2)ccc1O | 9 | -7 | 3 | . | 74* | -7
COc1ccc(Cn2c(SCc3ccccc3C)nc3cc(OC)c(OC)cc3c2=N)cc1 | -38 | 1 | -6 | 59* | -17 | -2
CCOc1cccc(-c2nn3c(-c4ccco4)nnc3s2)c1 | 4 | -1 | 4 | . | 64* | 6
COC(=O)[C@]1(Cc2ccccc2)NC=C(C(=O)c2ccc(F)cc2)[C@@H]1c1ccccc1 | . | . | 6 | . | . | 0
CCCS(=O)(=O)N1CCN(C(=O)c2cccnc2)CC1 | 1 | 0 | 0 | -8 | -1 | -3
COc1ccc2c(c1)CN1C(=O)N(CC(C)C)S(=O)(=O)CC21 (centres undefined) | . | . | -3 | . | . | -8
N#CC1=C(N)Oc2c(ccc3cccnc23)C1c1ccccc1 (centres undefined) | 3 | 6 | 4 | 77 | 58* | 2
CCOc1ccc(-n2c(C)cc(C(=O)CCl)c2C)cc1 | -2 | 0 | -9 | 59* | -12 | -10
CCCC1CCC2(CCCN2CCOC(=S)Nc2ccccc2OC)CC1 (centres undefined) | . | . | -1 | . | . | -5
CCOC(=O)c1ccc(NC2=CC(=O)C(=O)c3ccccc32)cc1 | -4 | 4 | -1 | 80* | -31 | -2
COc1ccc(C(=O)OCCCN(C)C2CN(Cc3cn(Cc4cccc(F)c4)nn3)S(=O)(=O)C2)cc1OC (centres undefined) | . | . | 1 | . | . | 4
COCCOC(=O)c1[nH]c2c(c1C)C(=O)CC(c1ccco1)C2 (centres undefined) | 8 | 3 | 5 | 60* | 1 | 2
CN(C)CC(C(=O)c1ccccc1)c1ccccc1 (centres undefined) | -9 | 15 | -4 | 65* | -32 | 0
C#CCNC(=O)C[C@H]1C[C@@]2(C(=O)OC)C(=C[C@H](C(C)C)O[C@@H]2C2CC2)N(Cc2ccc3c(c2)OCO3)C1=O | . | . | -3 | . | . | 1
CCCCN(Cc1nc2ccccc2c(=O)[nH]1)C(=O)CN1C(=O)NC2(CCCCC2)C1=O | 0 | 1 | -2 | 3 | 83* | 4
CC(=O)c1ccc2c(c1)N(CCCN(C)C)c1ccccc1S2 | -13 | 2 | -1 | 20 | 3 | -1
CCOc1ccc(NC(=O)CN2CCN(CC(=O)Nc3cccc(F)c3)CC2)cc1 | 4 | -2 | -2 | . | -4 | -3
CN1C2C=C3C(C#N)=C(N)C(C#N)(C#N)[C@H](c4c(F)cccc4F)[C@H]3C1CC2 (some centres undefined) | -35 | 0 | 3 | . | -2 | -4
Cc1ccc(-n2cc(-c3ccccc3)c3c(=O)[nH]cnc32)cc1 | -2 | 4 | 1 | . | -3 | -1
Cn1cc(C2(C)CCOc3ccccc32)c2ccccc21 (centres undefined) | . | . | 7 | . | . | -9
COc1cc(/C=c2\s/c(=C(/C#N)C(=O)N3CCCC3)n(-c3ccccc3)c2=O)ccc1O | 17 | 1 | -8 | 10 | 58* | -4
Cc1nc(-c2ccc(O)c(O)c2)cs1 | 5 | 1 | -1 | 13 | 61* | -3
CCOC(=O)c1cnc(Nc2nc3ccccc3o2)nc1CN1CCN(C)CC1 | -7 | 2 | -3 | -13 | 60* | 3
Cc1ccc(-c2cc(C(=O)NN=Cc3ccc(-c4ccccc4)cc3)[nH]n2)cc1C | . | . | 4 | . | . | -3
SMILES | MT1-MMP act inh | DAGLB inhibitor | DDE Tn7 FP inh | H9c2 TAG inh | H9c2 protect | DDE Tn6 FP inh
CCOC(=O)C1=C(C)Nc2ccccc2N=C1NC(=O)c1oc2ccccc2c1COC | -19 | -6 | 1 | 13 | 86* | 2
COc1ccc(CCN(C)C2CCCN(C(=O)Cn3cccn3)C2)cc1OC (centres undefined) | -1 | -1 | 3 | . | -1 | 3
CCC[C@H]1[C@@H](NC(=O)Nc2ccc3c(c2)OCO3)CC[C@@]23CCCN2C(=O)CCC[C@@H]13 | . | . | 4 | . | . | -1
N/C(=N\NC(=O)c1sccc1OCc1ccc(Cl)cc1Cl)c1ccccn1 | -6 | 4 | 5 | . | 55* | 0
O=C(Cn1[nH]c(=O)c2ccccc2c1=O)NC1CCCCCC1 | -9 | 0 | 8 | . | 78* | 0
C/C(=N\NC(=O)COc1cccc(Cl)c1)c1ccc2c(c1)OCCO2 | 4 | 0 | -1 | . | -3 | -3
O=C1OCC2=C1C(c1ccc(F)cc1)c1cc3c(cc1N2)OCO3 (centres undefined) | 0 | 2 | -3 | -9 | -6 | 2
O=C(c1cccc(C(F)(F)F)c1)N1CC[C@H]2[C@H](CCCN2Cc2ccccc2)C1 | . | . | 4 | . | . | 0
COc1ccc2[nH]c(=O)c(CN(C3CCCCC3)C(c3nnnn3Cc3ccco3)C(C)C)cc2c1 (centres undefined) | -25 | 16 | . | -1 | 95* | .
O=C1C=C(Nc2ccc(O)cc2)C(=O)c2ccccc21 | 13 | 17 | 0 | 35 | -17 | -1
CCOC(=O)C(=O)N1CCC(C(=O)NC2CCCc3ccccc32)CC1 (centres undefined) | . | . | 3 | . | . | 2
CCCCCc1cc(=O)oc2c(C(CCN3CCCC3)c3ccc(N(C)C)cc3)c(OC)cc(OC)c12 (centres undefined) | 3 | 3 | 5 | 68* | -13 | -10
Nc1ccc2nc(-c3ccccc3)[nH]c2c1 | 11 | 1 | -3 | -1 | 6 | -6
O=C(O)c1ccccc1NS(=O)(=O)c1cccc(-n2sc3ccccc3c2=O)c1 | -3 | 7 | -5 | . | 64* | 3
Cn1c(NC2CCCCC2)cc(=O)n(C)c1=O | -1 | -11 | 4 | . | -3 | 4
